Results as given in the M2OR odorant receptor database.

Legend:
Conditions in all cases: stereoisomer not certain
OR5P3 (Homo sapiens) = target: T1, OR5P3 (Homo sapiens) (UniProt Q8WZ94)
T1 sequence (whole entry): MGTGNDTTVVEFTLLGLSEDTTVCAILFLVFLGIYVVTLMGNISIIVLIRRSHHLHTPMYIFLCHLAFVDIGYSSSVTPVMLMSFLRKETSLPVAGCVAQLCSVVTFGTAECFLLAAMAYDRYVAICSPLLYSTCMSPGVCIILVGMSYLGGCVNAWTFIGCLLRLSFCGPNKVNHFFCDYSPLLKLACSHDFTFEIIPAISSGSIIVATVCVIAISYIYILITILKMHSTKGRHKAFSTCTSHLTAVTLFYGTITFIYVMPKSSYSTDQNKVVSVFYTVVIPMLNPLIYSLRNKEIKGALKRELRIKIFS
Procedure, shortened: (§1)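 Each entry records the cell line, G-protein, co-transfected protein and tags used. Methods varied with the source, often transient luciferase assays in mammalian cell lines. A receptor–molecule pair is called responsive (active) if the original authors judged its signal statistically different from baseline and non-responsive (inactive) otherwise.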

OR5M3 (Homo sapiens) = target: T2, OR5M3 (Homo sapiens) (UniProt Q8NGP4)
T2 sequence (whole entry): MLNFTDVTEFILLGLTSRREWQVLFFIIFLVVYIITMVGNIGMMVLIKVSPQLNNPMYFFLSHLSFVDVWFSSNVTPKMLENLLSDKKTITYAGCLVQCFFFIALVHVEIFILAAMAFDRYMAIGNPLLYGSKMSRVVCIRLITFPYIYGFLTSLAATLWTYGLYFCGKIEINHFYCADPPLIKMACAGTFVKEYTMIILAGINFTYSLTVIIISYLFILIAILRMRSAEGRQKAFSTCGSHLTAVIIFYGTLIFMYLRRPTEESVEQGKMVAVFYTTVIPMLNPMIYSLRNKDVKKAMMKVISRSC
Procedure, shortened: as §1

OR5M1 T295R M301I = system: OR5M1 T295R M301I
Procedure, shortened: as §1

OR5M10 (Homo sapiens) = OR5M10 (Homo sapiens) (UniProt Q6IEU7)
OR5M10 (Homo sapiens), sequence (Q6IEU7 whole entry): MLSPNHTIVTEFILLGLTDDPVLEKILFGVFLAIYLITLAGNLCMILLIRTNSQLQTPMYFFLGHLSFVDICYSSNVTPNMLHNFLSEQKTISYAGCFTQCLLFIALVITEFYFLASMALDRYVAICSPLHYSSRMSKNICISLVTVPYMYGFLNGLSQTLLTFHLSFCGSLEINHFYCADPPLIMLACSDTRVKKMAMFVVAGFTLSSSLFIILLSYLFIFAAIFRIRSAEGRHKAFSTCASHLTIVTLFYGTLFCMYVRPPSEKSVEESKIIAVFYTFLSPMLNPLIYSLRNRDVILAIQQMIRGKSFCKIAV
Procedure, shortened: as §1

OR5M11 (Homo sapiens) = OR5M11 (Homo sapiens) (UniProt Q96RB7)
OR5M11 (Homo sapiens), sequence (Q96RB7 whole entry): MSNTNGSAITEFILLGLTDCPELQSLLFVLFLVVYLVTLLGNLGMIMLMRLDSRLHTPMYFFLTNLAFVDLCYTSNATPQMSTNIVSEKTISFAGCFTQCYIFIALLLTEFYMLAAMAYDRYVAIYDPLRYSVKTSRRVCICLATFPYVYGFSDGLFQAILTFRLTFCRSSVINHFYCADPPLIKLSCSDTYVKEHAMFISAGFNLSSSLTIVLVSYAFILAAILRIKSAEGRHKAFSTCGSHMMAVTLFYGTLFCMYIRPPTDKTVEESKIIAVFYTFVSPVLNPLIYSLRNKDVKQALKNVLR
Procedure, shortened: as §1

OR5M3 N3Y A156T = system: OR5M3 N3Y A156T
Procedure, shortened: as §1

OR5M8 (Homo sapiens) = OR5M8 (Homo sapiens) (UniProt Q8NGP6)
OR5M8 (Homo sapiens), sequence (Q8NGP6 whole entry): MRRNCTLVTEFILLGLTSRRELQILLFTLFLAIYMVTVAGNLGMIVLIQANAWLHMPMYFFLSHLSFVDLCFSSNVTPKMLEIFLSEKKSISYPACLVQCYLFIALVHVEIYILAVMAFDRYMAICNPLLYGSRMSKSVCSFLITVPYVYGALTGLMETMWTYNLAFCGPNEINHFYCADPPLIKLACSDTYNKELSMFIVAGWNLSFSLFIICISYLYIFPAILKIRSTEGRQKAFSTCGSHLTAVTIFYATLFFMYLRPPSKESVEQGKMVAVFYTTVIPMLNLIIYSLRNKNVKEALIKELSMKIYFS
Procedure, shortened: as §1

OR5M9 (Homo sapiens) = OR5M9 (Homo sapiens) (UniProt Q8NGP3)
OR5M9 (Homo sapiens), sequence (Q8NGP3 whole entry): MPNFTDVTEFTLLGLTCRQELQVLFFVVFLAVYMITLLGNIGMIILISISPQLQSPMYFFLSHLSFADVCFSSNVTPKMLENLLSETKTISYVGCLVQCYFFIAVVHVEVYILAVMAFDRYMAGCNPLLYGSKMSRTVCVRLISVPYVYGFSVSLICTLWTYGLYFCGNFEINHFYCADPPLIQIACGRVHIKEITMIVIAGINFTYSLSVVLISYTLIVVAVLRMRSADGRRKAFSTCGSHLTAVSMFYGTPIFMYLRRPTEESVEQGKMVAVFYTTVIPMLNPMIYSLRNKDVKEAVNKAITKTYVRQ
Procedure, shortened: as §1

OR5MA L2F C311H = system: OR5MA L2F C311H
Procedure, shortened: as §1

OR5MA L2F Q54H C311H = system: OR5MA L2F Q54H C311H
Procedure, shortened: as §1

OR5P2 (Homo sapiens) = OR5P2 (Homo sapiens) (UniProt Q8WZ92)
OR5P2 (Homo sapiens), sequence (Q8WZ92 whole entry): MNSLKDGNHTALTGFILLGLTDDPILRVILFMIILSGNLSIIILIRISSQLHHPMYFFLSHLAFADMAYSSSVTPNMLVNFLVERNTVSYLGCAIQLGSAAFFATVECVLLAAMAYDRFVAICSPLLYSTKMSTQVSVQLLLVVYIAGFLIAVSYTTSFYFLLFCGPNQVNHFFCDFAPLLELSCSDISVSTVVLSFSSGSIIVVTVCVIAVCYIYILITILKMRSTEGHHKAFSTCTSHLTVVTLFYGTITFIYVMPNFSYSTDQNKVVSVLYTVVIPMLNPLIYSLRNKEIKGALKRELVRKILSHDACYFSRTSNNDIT
Procedure, shortened: as §1

OR5P3 L301R = system: OR5P3 L301R
OR5P3 L301R, sequence (as listed by the source, stated change not applied): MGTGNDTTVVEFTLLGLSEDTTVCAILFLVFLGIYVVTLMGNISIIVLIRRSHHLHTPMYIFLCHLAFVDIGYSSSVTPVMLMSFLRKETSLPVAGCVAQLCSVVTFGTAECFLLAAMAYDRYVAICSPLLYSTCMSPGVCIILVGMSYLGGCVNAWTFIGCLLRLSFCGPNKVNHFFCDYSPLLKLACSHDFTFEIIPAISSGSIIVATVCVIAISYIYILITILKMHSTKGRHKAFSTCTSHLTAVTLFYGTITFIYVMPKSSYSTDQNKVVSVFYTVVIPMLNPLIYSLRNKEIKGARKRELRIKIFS
Procedure, shortened: as §1

OR5R1 C122R S128G F184L = system: OR5R1 C122R S128G F184L
Procedure, shortened: as §1

OR5T1 (Homo sapiens) = OR5T1 (Homo sapiens) (UniProt Q8NG75)
OR5T1 (Homo sapiens), sequence (Q8NG75 whole entry): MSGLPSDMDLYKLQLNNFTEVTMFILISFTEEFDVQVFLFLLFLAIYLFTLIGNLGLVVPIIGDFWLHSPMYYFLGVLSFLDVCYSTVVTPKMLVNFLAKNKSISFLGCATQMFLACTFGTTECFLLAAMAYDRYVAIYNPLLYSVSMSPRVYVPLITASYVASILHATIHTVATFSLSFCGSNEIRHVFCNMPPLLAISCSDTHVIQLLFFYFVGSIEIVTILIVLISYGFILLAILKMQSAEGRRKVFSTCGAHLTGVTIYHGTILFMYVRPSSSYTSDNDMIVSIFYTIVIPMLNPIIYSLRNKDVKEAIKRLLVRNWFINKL
Procedure, shortened: as §1

OR5T2 (Homo sapiens) = OR5T2 (Homo sapiens) (UniProt Q8NGG2)
OR5T2 (Homo sapiens), sequence (Q8NGG2 whole entry): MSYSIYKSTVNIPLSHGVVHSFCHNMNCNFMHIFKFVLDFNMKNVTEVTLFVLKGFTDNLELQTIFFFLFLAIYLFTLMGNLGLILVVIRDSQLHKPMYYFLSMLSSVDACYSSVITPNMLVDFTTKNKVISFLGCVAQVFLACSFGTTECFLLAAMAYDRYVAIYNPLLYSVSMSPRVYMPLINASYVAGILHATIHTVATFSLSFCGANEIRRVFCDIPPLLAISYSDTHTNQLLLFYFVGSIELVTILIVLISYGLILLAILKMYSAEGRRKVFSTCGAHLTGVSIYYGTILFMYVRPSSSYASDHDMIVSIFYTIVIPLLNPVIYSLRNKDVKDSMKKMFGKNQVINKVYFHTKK
Procedure, shortened: as §1

OR5T2 S4G = system: OR5T2 S4G
OR5T2 S4G, sequence (as listed by the source): as the sequence (Q8NGG2 whole entry) above, with S4G counted along it
Procedure, shortened: as §1

OR5T3 (Homo sapiens) = OR5T3 (Homo sapiens) (UniProt Q8NGG3)
OR5T3 (Homo sapiens), sequence (Q8NGG3 whole entry): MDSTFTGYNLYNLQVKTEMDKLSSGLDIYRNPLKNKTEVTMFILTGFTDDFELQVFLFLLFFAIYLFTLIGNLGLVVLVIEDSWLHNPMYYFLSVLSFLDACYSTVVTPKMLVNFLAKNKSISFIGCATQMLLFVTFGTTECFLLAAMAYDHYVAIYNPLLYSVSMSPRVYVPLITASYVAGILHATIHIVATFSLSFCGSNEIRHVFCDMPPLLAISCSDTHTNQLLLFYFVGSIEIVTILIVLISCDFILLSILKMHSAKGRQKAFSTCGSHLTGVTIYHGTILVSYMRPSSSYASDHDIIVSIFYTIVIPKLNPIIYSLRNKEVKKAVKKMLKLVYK
Procedure, shortened: as §1

OR5V1 (Homo sapiens) = OR5V1 (Homo sapiens) (UniProt Q9UGF6)
OR5V1 (Homo sapiens), sequence (Q9UGF6 whole entry): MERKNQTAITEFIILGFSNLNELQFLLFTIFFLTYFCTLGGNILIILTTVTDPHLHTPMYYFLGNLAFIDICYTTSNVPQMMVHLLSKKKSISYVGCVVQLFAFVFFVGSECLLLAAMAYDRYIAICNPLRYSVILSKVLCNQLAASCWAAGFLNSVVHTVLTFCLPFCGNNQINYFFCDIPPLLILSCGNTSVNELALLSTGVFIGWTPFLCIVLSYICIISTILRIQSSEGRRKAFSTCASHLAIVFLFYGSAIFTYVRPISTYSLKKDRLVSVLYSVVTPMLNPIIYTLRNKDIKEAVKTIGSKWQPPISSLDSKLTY
Procedure, shortened: as §1

OR5W2 (Homo sapiens) = OR5W2 (Homo sapiens) (UniProt Q8NH69)
OR5W2 (Homo sapiens), sequence (Q8NH69 whole entry): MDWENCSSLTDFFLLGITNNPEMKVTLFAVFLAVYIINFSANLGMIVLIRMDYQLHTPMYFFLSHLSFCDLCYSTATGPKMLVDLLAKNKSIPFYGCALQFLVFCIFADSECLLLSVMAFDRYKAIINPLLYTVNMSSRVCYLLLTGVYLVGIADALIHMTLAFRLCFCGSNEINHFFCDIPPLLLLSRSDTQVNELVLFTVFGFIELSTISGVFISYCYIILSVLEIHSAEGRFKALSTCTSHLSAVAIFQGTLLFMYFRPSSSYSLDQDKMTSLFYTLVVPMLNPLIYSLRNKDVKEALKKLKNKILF
Procedure, shortened: as §1

OR5W2 R189C = system: OR5W2 R189C
OR5W2 R189C, sequence (as listed by the source, stated change not applied): as the sequence (Q8NH69 whole entry) above, with R189C counted along it
Procedure, shortened: as §1

Measured: odorant receptor agonist call

C=CCc1ccccc1
inactive: OR5P3 (Homo sapiens)

CCOC(=O)Cc1ccccc1
inactive: OR5M3 (Homo sapiens)

O=c1cc(O)c2ccccc2o1
inactive: OR5P3 (Homo sapiens)

NCC(=O)c1ccccc1
inactive: OR5M3 (Homo sapiens)

COc1ccc(C=O)cc1
inactive: OR5M3 (Homo sapiens)

SCc1ccco1
inactive: OR5M3 (Homo sapiens)

CCC1CCC(=O)O1 (stereo not given)
inactive: OR5P3 (Homo sapiens)

O=Cc1ccc2c(c1)OCO2
inactive: OR5M3 (Homo sapiens)

CSSC
inactive: OR5M3 (Homo sapiens)

C=CCOC(=O)Cc1ccccc1
inactive: OR5M1 T295R M301I | OR5M10 (Homo sapiens) | OR5M11 (Homo sapiens) | OR5M3 (Homo sapiens) | OR5M3 N3Y A156T | OR5M8 (Homo sapiens) | OR5M9 (Homo sapiens) | OR5MA L2F C311H | OR5MA L2F Q54H C311H | OR5P2 (Homo sapiens) | OR5P3 (Homo sapiens) | OR5P3 L301R | OR5R1 C122R S128G F184L | OR5T1 (Homo sapiens) | OR5T2 (Homo sapiens) | OR5T2 S4G | OR5T3 (Homo sapiens) | OR5V1 (Homo sapiens) | OR5W2 (Homo sapiens) | OR5W2 R189C

Cc1ccc(O)c(C)c1
inactive: OR5M3 (Homo sapiens)

Cc1c([N+](=O)[O-])c(C)c([N+](=O)[O-])c(C(C)(C)C)c1[N+](=O)[O-]
inactive: OR5M10 (Homo sapiens) | OR5M11 (Homo sapiens) | OR5M3 (Homo sapiens) | OR5M8 (Homo sapiens) | OR5M9 (Homo sapiens) | OR5P2 (Homo sapiens) | OR5P3 (Homo sapiens) | OR5T1 (Homo sapiens) | OR5T2 (Homo sapiens) | OR5T3 (Homo sapiens) | OR5V1 (Homo sapiens) | OR5W2 (Homo sapiens)

C=CCc1ccc(OC)cc1
inactive: OR5M3 (Homo sapiens)

Cc1ccccc1O
inactive: OR5M3 (Homo sapiens)

C=CCSSCC=C
inactive: OR5M3 (Homo sapiens)
